29 compounds from ChEMBL document CHEMBL4840368, “Structure-activity relationship and molecular modelling studies of quinazolinedione derivatives MMV665916 as potential antimalarial agent” (Bioorg Med Chem, 2021) can be followed below.

The structures appear in SMILES notation. Where only a bound is given, the exact number is not on record here.

Data set [1] relates to Plasmodium falciparum. The data set is described as follows: Antimalarial activity against chloroquine-resistant Plasmodium falciparum FcB1(CQR)Colombia assessed as parasite growth inhibition at 20 uM relative to control. The data set is classed as functional. In outline: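 Single-point screen at 20 μM against erythrocytic stages of chloroquine-resistant P. falciparum FcB1 (Columbia) in culture. Read-out is percent parasite growth inhibition.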

Data set [2] relates to Plasmodium falciparum. The data set is described as follows: Antimalarial activity against chloroquine-resistant Plasmodium falciparum FcB1(CQR)Colombia assessed as parasite growth inhibition. The data set is classed as functional, organism-based. In outline: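 Erythrocytic-stage growth inhibition in culture of chloroquine-resistant P. falciparum FcB1 (Columbia). EC50 comes from a 10-point dose-response, run only for compounds above a 60% inhibition cut-off in the 20 μM single-point screen. Values are means of at least two experiments.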

The nature of data set [3]: Selectivity index, ratio of IC50 for human AB943 cells to IC50 for Antimalarial activity against chloroquine-resistant Plasmodium falciparum FcB1(CQR)Colombia. The format is toxicity. The note with it: read-out: Selectivity Index.
A short description of data set [4]: Cytotoxicity against human AB943 cells. The format is cell-based.
Data set [5] in a line: Kinetic solubility of compound at pH 7.4. The data set is classed as physicochemical. The note with it: buffer.
Data set [6] concerns Plasmodium falciparum. Briefly: Antiplasmodial activity against Plasmodium falciparum FCR3. The data set is classed as functional, organism-based.
Data set [7] in a line: AUC (0 to 7 hrs) in mouse at 140 micromol/kg, po. The format is ADME. Details: time < 7 hr, route oral, dose 140 µmol/kg. Particulars: in vivo, 140 µmol/kg.
The subject of data set [8] is Plasmodium berghei. Briefly: Antiplasmodial activity against Plasmodium berghei at 5 uM. The format is functional.
Data set [9] in a line: Cmax in mouse at 140 micromol/kg, po. Particulars: in vivo, 140 µmol/kg. Further details: route oral, dose 140 µmol/kg. The format is ADME.
Data set [10] has as its system Plasmodium falciparum. Briefly: Antiplasmodial activity against Plasmodium falciparum Dd2. The data set is classed as functional, organism-based.
For data set [11], the system named is Plasmodium falciparum. The data set is described as follows: Antiplasmodial activity against Plasmodium falciparum W2. The data set is classed as functional, organism-based.
The test system of data set [12] is Plasmodium berghei. The data set is described as follows: Antiplasmodial activity against luciferase expressing Plasmodium berghei. The data set is classed as functional, organism-based.
The test system of data set [13] is Plasmodium falciparum. The data set is described as follows: Antiplasmodial activity against Plasmodium falciparum K1. The format is functional, organism-based.
A short description of data set [14]: Plasma protein binding in human. The format is ADME, cell-free. The note with it: read-out: PPB.
The nature of data set [15]: MRT (0 to 7 hrs) in mouse at 140 micromol/kg, po. The data set is classed as ADME. The note with it: in vivo, dose 140 µmol/kg.
Data set [16] concerns Plasmodium falciparum. The data set is described as follows: Antiplasmodial activity against Plasmodium falciparum 3D7. The data set is classed as functional, organism-based.
For data set [17], the target named is hERG (KCNH2) (Homo sapiens, UniProt Q12809). The data set is described as follows: Inhibition of human ERG at 11 uM.
Data set [18] in a line: Tmax in mouse at 140 micromol/kg, po. Particulars: in vivo, dose 140 µmol/kg. The format is ADME.

Sequence of hERG (KCNH2) (Q12809 whole entry): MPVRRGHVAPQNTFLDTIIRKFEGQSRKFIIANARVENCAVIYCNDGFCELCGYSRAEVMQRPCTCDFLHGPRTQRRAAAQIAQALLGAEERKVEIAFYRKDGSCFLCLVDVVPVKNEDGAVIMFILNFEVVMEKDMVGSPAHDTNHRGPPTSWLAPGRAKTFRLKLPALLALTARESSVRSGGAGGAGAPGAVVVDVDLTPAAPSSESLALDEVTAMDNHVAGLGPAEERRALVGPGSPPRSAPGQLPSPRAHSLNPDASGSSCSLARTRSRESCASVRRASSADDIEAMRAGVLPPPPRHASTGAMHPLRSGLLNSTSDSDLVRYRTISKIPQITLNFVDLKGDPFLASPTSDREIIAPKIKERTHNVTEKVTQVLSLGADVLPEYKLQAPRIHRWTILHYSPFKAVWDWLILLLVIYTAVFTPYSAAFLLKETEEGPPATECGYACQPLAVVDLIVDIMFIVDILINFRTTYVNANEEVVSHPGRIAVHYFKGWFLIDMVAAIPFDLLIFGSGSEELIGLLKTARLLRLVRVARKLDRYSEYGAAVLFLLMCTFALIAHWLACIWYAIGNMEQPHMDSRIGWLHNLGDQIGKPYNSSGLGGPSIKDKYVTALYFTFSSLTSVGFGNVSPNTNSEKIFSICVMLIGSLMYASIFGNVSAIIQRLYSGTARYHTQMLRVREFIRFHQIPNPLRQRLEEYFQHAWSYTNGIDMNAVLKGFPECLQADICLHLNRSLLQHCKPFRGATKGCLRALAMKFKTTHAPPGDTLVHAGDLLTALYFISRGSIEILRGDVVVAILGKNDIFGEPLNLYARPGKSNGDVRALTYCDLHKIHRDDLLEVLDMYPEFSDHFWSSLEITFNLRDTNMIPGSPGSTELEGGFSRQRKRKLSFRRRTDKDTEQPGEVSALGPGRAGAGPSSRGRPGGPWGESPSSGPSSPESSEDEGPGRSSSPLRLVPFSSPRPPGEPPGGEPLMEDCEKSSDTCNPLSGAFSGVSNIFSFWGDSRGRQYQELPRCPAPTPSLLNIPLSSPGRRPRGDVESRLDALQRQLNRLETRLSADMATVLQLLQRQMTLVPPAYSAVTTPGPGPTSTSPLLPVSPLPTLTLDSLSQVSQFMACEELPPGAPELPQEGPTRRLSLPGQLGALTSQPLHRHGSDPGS

As to `O=C(CCn1c(=O)[nH]c2ccccc2c1=O)NCc1ccccc1OC(F)F`, the inhibition at 20 µM in data set [1] came to 63.8%. Further, in data set [2], the EC50 was determined as 32 µM.
As for `COc1ccccc1Cn1cc(CCn2c(=O)[nH]c3ccccc3c2=O)nn1`, the inhibition at 20 µM in data set [1] was determined as 68.8%.
Take `COc1ccccc1CCNC(=O)CCn1c(=O)[nH]c2ccccc2c1=O`: in data set [2], the EC50 was determined as 10.1 µM.
`CC(C)CCNC(=O)CCn1c(=O)[nH]c2ccccc2c1=O`: the 50% effective concentration (EC50) in data set [2] was above 25 µM.
For the compound `COc1ccccc1CNC(=O)CCn1c(=O)[nH]c2ccc(Br)cc2c1=O`, in [1], the inhibition at 20 µM was determined as 59.8%.
For `COc1cc(F)ccc1CNC(=O)CCn1c(=O)[nH]c2ccccc2c1=O`, the selectivity ratio in data set [3] is above 20. In addition, in data set [1], the inhibition at 20 µM worked out at 74.8%. This compound had a concentration for half-maximal inhibition (IC50) in data set [4] above 100 µM. In addition, the EC50 in data set [2] came to 5 µM.
For `CCOc1ccccc1CNC(=O)CCn1c(=O)[nH]c2ccccc2c1=O`, in data set [3], the selectivity ratio is above 18.2. In data set [1], the inhibition at 20 µM stood at 84.7%. Besides, the IC50 in [4] is above 100 µM. Moreover, the EC50 in [2] is 5.5 µM.
Regarding `COc1ccccc1Cn1cc(Cn2c(=O)[nH]c3ccccc3c2=O)nn1`, the inhibition at 20 µM in data set [1] was determined as 30.5%.
For the compound `O=C(CCn1c(=O)[nH]c2ccccc2c1=O)N1CCc2ccccc2C1`, in data set [1], the inhibition at 20 µM was determined as 30.6%.
For `Cn1nccc1CNC(=O)CCn1c(=O)[nH]c2ccccc2c1=O`, in data set [1], the inhibition at 20 µM turned out to be 19.9%.
The same measure, in the same setting: the figure for `COc1ccccc1NC(=O)CCn1c(=O)[nH]c2ccccc2c1=O` is 53.1%.
For the compound `O=C(CCn1c(=O)[nH]c2ccccc2c1=O)NCc1ccccc1Cl`, in data set [1], the inhibition at 20 µM turned out to be 56%. Also, the EC50 in [2] is 37.5 µM.
With `COc1ccccc1CNS(=O)(=O)CCn1c(=O)[nH]c2ccccc2c1=O`, the inhibition at 20 µM in [1] stood at 21.7%.
Regarding `COc1ccccc1CNC(=O)CCn1c(=O)[nH]c2cc(F)c(F)cc2c1=O`, the inhibition at 20 µM in [1] was 40.5%.
Turning to `COc1cc(F)c(F)cc1CNC(=O)CCn1c(=O)[nH]c2ccccc2c1=O`, the inhibition at 20 µM in [1] stood at 68.3%. The concentration for a half-maximal effect (EC50) in data set [2] amounted to 11.3 µM.
The like results for `COc1ccccc1CNC(=O)CCn1c(=O)[nH]c2ccc(F)cc2c1=O` were, in that order, 65.4% and 20 µM.
For `CC(C)CCNC(=O)CCCn1c(=O)[nH]c2ccccc2c1=O`, the EC50 in [2] was above 25 µM.
Still for that read-out and setting: the figure for `COc1ccccc1CNC(=O)CCCn1c(=O)[nH]c2ccccc2c1=O` is 16.9 µM.
As for `O=C(CCCn1c(=O)[nH]c2ccccc2c1=O)NC1CCCC1`, the inhibition at 20 µM in data set [1] came out at 21.3%.
As for `COc1ccccc1CN(C)C(=O)CCn1c(=O)[nH]c2ccccc2c1=O`, the inhibition at 20 µM in [1] worked out at 41.8%.
On to `O=C(CCn1c(=O)[nH]c2ccccc2c1=O)NCc1ccccc1OC(F)(F)F`, for which the selectivity ratio in [3] is above 14.7. Moreover, in [1], the inhibition at 20 µM is 72.5%. This compound showed a half-maximal inhibitory concentration (IC50) in [4] above 100 µM. Moreover, the EC50 in data set [2] is 6.8 µM.
As to `COc1ccccc1CCNC(=O)CCCn1c(=O)[nH]c2ccccc2c1=O`, in data set [2], the EC50 amounted to 7.7 µM.
As for `O=C(CCn1c(=O)[nH]c2ccccc2c1=O)NCc1ccccc1O`, the inhibition at 20 µM in data set [1] was determined as 17.1%.
Still for that read-out and setting: the result for `COc1ccccc1CNC(=O)CCn1c(=O)[nH]c2ncccc2c1=O` reads 52.4%; that for `O=C(CCn1c(=O)[nH]c2ccccc2c1=O)NCc1nc2ccccc2[nH]1`, 38.1%.
Still for that read-out and setting: the figure for `O=C(CCn1c(=O)[nH]c2ccccc2c1=O)NC1CCCC1` is 32.9%.
Take `COc1ccc(CNC(=O)CCn2c(=O)[nH]c3ccccc3c2=O)c(OC)c1`: in [1], the inhibition at 20 µM amounted to 28%.
Turning to `COc1ccccc1CNC(=O)CCn1c(=O)[nH]c2ccccc2c1=O`, the Kinetic_solubility entry in [5] is given as “Insoluble”. The EC50 turned out to be 0.07 µM in data set [6]; 0.07 µM in data set [10]; 0.07 µM in [11]; 0.07 µM in data set [13]; 0.07 µM in [16]; 0.4 µM in [2]. This compound gave an AUC(0-t) at 7 h in data set [7] of 0.0729 µM·h. This compound returned an Activity in data set [8] of 23%. This compound also showed a Cmax in data set [9] of 21.3 nM. Further, in data set [3], the selectivity ratio is above 250. For the same compound, the 50% inhibitory concentration (IC50) in [12] was 0.044 µM; in [4], above 100 µM. Also, the fraction unbound in data set [14] was below 0.05. This compound also showed an MRT last in data set [15] of 3.01 h. In addition, the inhibition at 11 µM in [17] is 19%. The Tmax in data set [18] was 0.25 h.
With `COc1ccccc1CNC(=O)CCn1c(=O)[nH]c2ccsc2c1=O`, in [5], the Kinetic_solubility result is reported as “Soluble”. Moreover, the half-maximal effective concentration (EC50) in data set [6], in data set [10], in [11], in data set [13] and in [16] was 0.07 µM each time. This compound also came in with an Activity in data set [8] of 27%. In data set [12], the midpoint of inhibition, the IC50, lay at 0.056 µM. Besides, the fraction unbound in data set [14] is above 0.05. This compound registered an inhibition at 11 µM in data set [17] of 5%.

As usually defined, the inhibition is how much of the control response was suppressed. In general, EC50 refers to the midpoint of the concentration-response curve. Broadly, the IC50 is the concentration that inhibits the measured activity by half. The low end stands for greater potency, the high end for weaker potency. Usually AUC(0-t) stands for exposure summed from dosing to a finite time, without extrapolation to infinity. High values mean high exposure, low ones low exposure. A word on the Cmax: it is the highest concentration seen after dosing. By MRT last is commonly meant the average time that molecules of a dose stay in the body. What is called Tmax is the time at which the peak concentration occurs.
